Assay results published in ChEMBL document CHEMBL4425108, “A Selective and Slowly Reversible Inhibitor of l-Type Amino Acid Transporter 1 (LAT1) Potentiates Antiproliferative Drug Efficacy in Cancer Cells” (J Med Chem, 2016).
Activity calls are given as the source filed them. The calls are words filed in the database; no cut-off is given here.

Columns and labels:
HT-29 = test: Growth inhibition of human HT-29 cells measured after 96 hrs by Coulter counter based cell counting method; assay type: functional; details: HT-29, 96 h
[1] = Growth inhibition of human YD38 cells measured after 4 days by MTT assay; assay type: functional; details: 96 h
[2] = Ratio of IC50 for human HT-29 cells to IC50 for leucine uptake at LAT1 in human HT-29 cells
[3] = Ratio of IC50 for human YD-38 cells to IC50 for leucine uptake at LAT1 in human YD-38 cells
[4] = target: T1, Large neutral amino acids transporter small subunit 1 (Homo sapiens, UniProt Q01650); test: Inhibition of [14C]-L-leucine uptake at LAT1 in human YD-38 cells after 1 hr by liquid scintillation counting; assay type: cell-based
T1 sequence (Q01650 whole entry): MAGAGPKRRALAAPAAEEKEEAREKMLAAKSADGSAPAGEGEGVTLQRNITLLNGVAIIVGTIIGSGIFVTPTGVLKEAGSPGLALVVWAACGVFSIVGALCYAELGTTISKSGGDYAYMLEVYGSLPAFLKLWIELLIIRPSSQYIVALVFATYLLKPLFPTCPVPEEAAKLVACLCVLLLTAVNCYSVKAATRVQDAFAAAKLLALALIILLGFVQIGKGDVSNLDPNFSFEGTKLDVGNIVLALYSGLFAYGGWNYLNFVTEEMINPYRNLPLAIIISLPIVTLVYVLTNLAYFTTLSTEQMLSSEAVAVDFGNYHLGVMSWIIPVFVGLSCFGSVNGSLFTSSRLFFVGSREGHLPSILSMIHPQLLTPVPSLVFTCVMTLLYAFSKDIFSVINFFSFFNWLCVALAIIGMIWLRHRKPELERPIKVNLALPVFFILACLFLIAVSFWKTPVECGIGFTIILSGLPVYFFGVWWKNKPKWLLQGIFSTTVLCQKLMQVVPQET

[5] = target: T1, Large neutral amino acids transporter small subunit 1; test: Competitive inhibition of [14C]-L-leucine uptake at LAT1 in human MCF7 cells preincubated for 5 mins followed by addition of substrate measured during 5 mins by liquid scintillation counting; assay type: cell-based
[6] = target: T1, Large neutral amino acids transporter small subunit 1; test: Potency index, ratio of IC50 for 2-amino-2-norbornanecarboxylic acid to IC50 for test compound for inhibition of [14C]-L-leucine uptake at LAT1 in human MCF7 cells; assay type: cell-based
MCF7 [7] = test: Antiproliferative activity against human MCF7 cells assessed as reduction in cell viability measured after 72 hrs by resazurin dye-based fluorimetric analysis; assay type: functional; details: for IC50: MCF7, 72 h
Method in brief: (§1)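 MCF-7 cells were seeded at 2 × 10^4 cells/well on collagen-coated plates and treated one day later. Agents were given alone or combined (25 or 100 µM with 100 µM partner drug) in growth medium for 3 days. Viability was read daily by resazurin fluorescence (ex 560/em 590 nm) and expressed relative to untreated controls.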

MCF7 [8] = test: Antiproliferative activity against human MCF7 cells assessed as reduction in cell viability at 100 measured after 24 hrs by resazurin dye-based fluorimetric analysis; assay type: functional; method in brief: as §1
[9] = target: T1, Large neutral amino acids transporter small subunit 1; test: Inhibition of LAT1 in human MCF7 cells assessed as potentiation of bestatin-induced antiproliferative activity by measuring reduction in cell viability at 100 uM measured after 24 hrs by resazurin dye-based fluorimetric analysis
Method in brief: (§2)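 MCF-7 cells seeded 2 × 10^4/well on collagen-coated plates, treated one day later in growth medium with inhibitor (25 or 100 µM) plus bestatin or cisplatin (100 µM) for up to 3 days. Viability read daily by resazurin fluorescence (ex 560/em 590 nm). Viability is treated relative to untreated control. Mean ± SD, n=3.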

[10] = target: T1, Large neutral amino acids transporter small subunit 1; test: Inhibition of LAT1 in human MCF7 cells assessed as potentiation of cisplatin-induced antiproliferative activity by measuring reduction in cell viability at 100 uM measured after 24 hrs by resazurin dye-based fluorimetric analysis; method in brief: as §2
MCF7 [11] = test: Antiproliferative activity against human MCF7 cells assessed as reduction in cell viability at 100 measured after 48 hrs by resazurin dye-based fluorimetric analysis; assay type: functional; method in brief: as §1
[12] = target: T1, Large neutral amino acids transporter small subunit 1; test: Inhibition of LAT1 in human MCF7 cells assessed as potentiation of bestatin-induced antiproliferative activity by measuring reduction in cell viability at 100 uM measured after 48 hrs by resazurin dye-based fluorimetric analysis; method in brief: as §2
[13] = target: T1, Large neutral amino acids transporter small subunit 1; test: Inhibition of LAT1 in human MCF7 cells assessed as potentiation of cisplatin-induced antiproliferative activity by measuring reduction in cell viability at 100 uM measured after 48 hrs by resazurin dye-based fluorimetric analysis; method in brief: as §2
MCF7 [14] = test: Antiproliferative activity against human MCF7 cells assessed as reduction in cell viability at 100 measured after 72 hrs by resazurin dye-based fluorimetric analysis; assay type: functional; method in brief: as §1
[15] = target: T1, Large neutral amino acids transporter small subunit 1; test: Inhibition of LAT1 in human MCF7 cells assessed as potentiation of bestatin-induced antiproliferative activity by measuring reduction in cell viability at 100 uM measured after 72 hrs by resazurin dye-based fluorimetric analysis; method in brief: as §2
[16] = target: T1, Large neutral amino acids transporter small subunit 1; test: Inhibition of LAT1 in human MCF7 cells assessed as potentiation of cisplatin-induced antiproliferative activity by measuring reduction in cell viability at 100 uM measured after 72 hrs by resazurin dye-based fluorimetric analysis; method in brief: as §2
[17] = target: T1, Large neutral amino acids transporter small subunit 1; test: Drug uptake in human MCF7 cells assessed as LAT1 mediated drug transport per mg of protein at 100 uM after 30 mins by HPLC analysis; assay type: ADME, cell-based; details: mcf7, 0.5 h
Method in brief: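 MCF-7 monolayers were incubated with 100 µM compound in HBSS at 37 °C for 5 or 30 min. Cells got three washes with ice-cold or warm (37 °C) HBSS; in the warm 30 min arm they were washed after 5 min and again after 30 min. Lysates (0.1 M NaOH) were quantified by HPLC-UV against a spiked lysate standard curve and normalised to protein (Bio-Rad assay).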

SMILES	IC50 (HT-29)	IC50 [1]	Ratio IC50 [2]	Ratio IC50 [3]	IC50 [4]	IC50 [5]	Ratio IC50 [6]	Activity (MCF7 [7])	IC50 (MCF7 [7])	Activity (MCF7 [8])	Activity [9]	Activity [10]	Activity (MCF7 [11])	Activity [12]	Activity [13]	Activity (MCF7 [14])	Activity [15]	Activity [16]	Drug uptake [17]
Nc1cc(COc2c(Cl)cc(C[C@H](N)C(=O)O)cc2Cl)c2oc(-c3ccccc3)nc2c1	4.1 µM	69 µM	68 - 87	68 - 87	0.79 µM														
NC1(C(=O)O)CC2CCC1C2 (centres undefined)						112 µM	6 to 6.2	Dose-dependent effect	362 µM	13.9%	30.8%	35.9%	inactive	inactive	inactive	24.1%	3.13%	42.7%	11.9 nmol/mg
CC(C)C[C@H](NC(=O)[C@@H](O)[C@H](N)Cc1ccccc1)C(=O)O [UBENIMEX]								Dose-dependent effect	541 µM	3.4%			7.5%			inactive			
